Measured values: ChEMBL document CHEMBL2203183, “Synthesis of N-phenyl-N-(3-(piperidin-1-yl)propyl)benzofuran-2-carboxamides as new selective ligands for sigma receptors” (Bioorg Med Chem, 2012)

Assays:
[1] = biological target: T1, Alpha-2C adrenergic receptor (Homo sapiens) (UniProt P18825); experiment: Displacement of [3H]clonidine from alpha2C adrenergic receptor at 10 uM after 40 mins by scintillation counting analysis
T1 sequence (whole entry): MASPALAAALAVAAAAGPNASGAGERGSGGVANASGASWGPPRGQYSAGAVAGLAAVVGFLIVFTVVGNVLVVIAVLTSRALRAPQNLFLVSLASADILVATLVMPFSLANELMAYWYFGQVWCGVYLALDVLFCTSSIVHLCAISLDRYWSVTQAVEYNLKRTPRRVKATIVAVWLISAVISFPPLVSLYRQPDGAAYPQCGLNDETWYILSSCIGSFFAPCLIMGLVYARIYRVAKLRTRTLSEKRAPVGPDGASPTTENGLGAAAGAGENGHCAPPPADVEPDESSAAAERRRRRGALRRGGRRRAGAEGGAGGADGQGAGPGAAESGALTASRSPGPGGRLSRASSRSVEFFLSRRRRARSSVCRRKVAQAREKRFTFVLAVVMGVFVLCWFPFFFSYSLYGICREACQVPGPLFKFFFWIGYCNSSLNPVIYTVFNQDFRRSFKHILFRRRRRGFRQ
How it was run: (§1)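 NIMH-PDSP primary screen using membranes from transiently or stably transfected cell lines (e.g., HEK293, COS, CHO, NIH3T3). Compound at 10 μM final. Reference compounds: chlorpromazine (5-HT2A), methysergide (5-HT2B), LY278584 (5-HT3), oxymetazoline (α2A), prazosin (α2C), atropine (M4). Mean % inhibition of radioligand specific binding, N = 4.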

[2] = biological target: T2, Muscarinic acetylcholine receptor M4 (Homo sapiens) (UniProt P08173); experiment: Displacement of [3H]QNB from human recombinant M4 receptor at 10 uM after 1.5 hrs by scintillation counting analysis; how it was run: as §1
T2 sequence (whole entry): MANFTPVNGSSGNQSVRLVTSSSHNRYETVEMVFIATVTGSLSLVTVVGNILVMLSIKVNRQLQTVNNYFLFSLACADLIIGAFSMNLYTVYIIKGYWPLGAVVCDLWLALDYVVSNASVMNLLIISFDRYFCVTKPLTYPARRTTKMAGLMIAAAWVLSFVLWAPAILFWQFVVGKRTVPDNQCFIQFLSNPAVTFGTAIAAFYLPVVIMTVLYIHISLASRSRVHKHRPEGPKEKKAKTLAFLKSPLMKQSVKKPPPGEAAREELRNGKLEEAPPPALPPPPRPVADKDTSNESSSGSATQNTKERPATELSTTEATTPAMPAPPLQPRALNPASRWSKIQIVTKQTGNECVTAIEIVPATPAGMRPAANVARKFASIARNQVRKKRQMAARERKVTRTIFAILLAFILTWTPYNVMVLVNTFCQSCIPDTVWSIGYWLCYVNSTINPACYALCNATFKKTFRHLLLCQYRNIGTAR

[3] = biological target: 5-hydroxytryptamine receptor 2A (Homo sapiens) (UniProt P28223); experiment: Displacement of [3H]ketanserin from human recombinant 5-HT2A receptor at 10 uM after 1.5 hrs by scintillation counting analysis; how it was run: as §1
[4] = biological target: T3, 5-hydroxytryptamine receptor 3A (Homo sapiens) (UniProt P46098); experiment: Displacement of [3H]LY278584 from human recombinant 5-HT3 receptor at 10 uM after 1.5 hrs by scintillation counting analysis; how it was run: as §1
T3 sequence (whole entry): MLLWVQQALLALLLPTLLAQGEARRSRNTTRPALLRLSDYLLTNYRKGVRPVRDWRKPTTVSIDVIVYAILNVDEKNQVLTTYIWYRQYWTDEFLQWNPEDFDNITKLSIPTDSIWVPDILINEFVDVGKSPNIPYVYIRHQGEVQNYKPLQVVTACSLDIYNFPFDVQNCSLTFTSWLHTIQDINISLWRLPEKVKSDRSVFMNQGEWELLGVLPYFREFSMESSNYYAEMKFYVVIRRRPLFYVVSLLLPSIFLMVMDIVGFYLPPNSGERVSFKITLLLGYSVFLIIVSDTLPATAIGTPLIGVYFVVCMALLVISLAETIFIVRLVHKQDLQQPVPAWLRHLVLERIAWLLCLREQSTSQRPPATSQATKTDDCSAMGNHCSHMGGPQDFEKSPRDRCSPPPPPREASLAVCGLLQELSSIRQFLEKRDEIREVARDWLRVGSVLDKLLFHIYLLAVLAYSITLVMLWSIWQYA

[5] = biological target: T4, Alpha-2A adrenergic receptor (Homo sapiens) (UniProt P08913); experiment: Displacement of [3H]clonidine from alpha2A adrenergic receptor at 10 uM after 40 mins by scintillation counting analysis
T4 sequence (whole entry): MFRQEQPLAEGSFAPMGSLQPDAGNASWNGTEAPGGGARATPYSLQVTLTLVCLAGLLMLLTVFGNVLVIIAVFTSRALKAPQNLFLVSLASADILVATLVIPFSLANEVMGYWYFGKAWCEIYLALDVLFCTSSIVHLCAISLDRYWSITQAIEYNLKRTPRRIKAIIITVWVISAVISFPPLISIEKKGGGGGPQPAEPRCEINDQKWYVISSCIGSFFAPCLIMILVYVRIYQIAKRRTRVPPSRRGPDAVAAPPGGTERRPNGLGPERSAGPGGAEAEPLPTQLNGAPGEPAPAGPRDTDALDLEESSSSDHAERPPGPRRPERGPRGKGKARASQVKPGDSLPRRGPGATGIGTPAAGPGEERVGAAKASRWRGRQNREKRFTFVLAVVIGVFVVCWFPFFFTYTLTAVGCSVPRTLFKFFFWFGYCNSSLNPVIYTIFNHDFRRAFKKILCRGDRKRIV

[6] = biological target: 5-hydroxytryptamine receptor 2B (Homo sapiens) (UniProt P41595); experiment: Displacement of [3H]LSD from human recombinant 5-HT2B receptor at 10 uM after 1.5 hrs by scintillation counting analysis; how it was run: as §1
[7] = Displacement of [3H]DTG from sigma 2 receptor in rat PC12 cell membrane after 2 hrs by scintillation counting; type: cell membranes; settings: pc-12
[8] = tested on: PC-12; experiment: Displacement of [3H]DTG from sigma 2 receptor in rat PC12 cell membrane at 10 uM after 2 hrs by scintillation counting; type: cell membranes
[9] = biological target: D(3) dopamine receptor (Homo sapiens) (UniProt P35462); experiment: Displacement of [3H]N-methylspiperone from dopamine D3 receptor at 10 uM after 1.5 hrs by scintillation counting analysis
[10] = biological target: Sigma non-opioid intracellular receptor 1 (Rattus norvegicus) (UniProt Q9R0C9); experiment: Displacement of [3H](+)-pentazocine from sigma 1 receptor in rat brain membrane at 10 uM after 2.5 hrs by scintillation counting; type: cell membranes
[11] = biological target: T5, Muscarinic acetylcholine receptor M4 (Homo sapiens, UniProt P08173); experiment: Displacement of [3H]QNB from human recombinant M4 receptor after 1.5 hrs by scintillation counting analysis
T5 sequence (P08173 whole entry): T2 sequence (whole entry)
How it was run: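 Membranes from transiently or stably transfected cell lines, run through the NIMH-PDSP program. [3H]QNB was the radioligand and atropine the reference. […] Competition curves were fitted to a three-parameter logistic to give IC50, converted to Ki by Cheng-Prusoff.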

Sequence of 5-hydroxytryptamine receptor 2A (Homo sapiens) (P28223 whole entry): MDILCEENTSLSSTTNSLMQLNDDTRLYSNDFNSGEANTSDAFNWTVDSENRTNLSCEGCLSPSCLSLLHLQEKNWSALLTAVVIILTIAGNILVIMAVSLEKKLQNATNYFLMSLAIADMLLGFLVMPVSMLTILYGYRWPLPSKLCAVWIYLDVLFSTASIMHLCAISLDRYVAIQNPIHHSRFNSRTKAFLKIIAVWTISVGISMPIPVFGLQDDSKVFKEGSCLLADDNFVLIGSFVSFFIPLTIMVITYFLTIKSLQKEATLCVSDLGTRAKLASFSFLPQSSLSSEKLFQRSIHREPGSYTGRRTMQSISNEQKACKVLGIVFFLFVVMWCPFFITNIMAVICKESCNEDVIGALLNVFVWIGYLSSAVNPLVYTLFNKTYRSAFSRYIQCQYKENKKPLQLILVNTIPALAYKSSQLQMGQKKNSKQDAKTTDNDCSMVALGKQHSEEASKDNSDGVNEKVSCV
Sequence of 5-hydroxytryptamine receptor 2B (Homo sapiens) (P41595 whole entry): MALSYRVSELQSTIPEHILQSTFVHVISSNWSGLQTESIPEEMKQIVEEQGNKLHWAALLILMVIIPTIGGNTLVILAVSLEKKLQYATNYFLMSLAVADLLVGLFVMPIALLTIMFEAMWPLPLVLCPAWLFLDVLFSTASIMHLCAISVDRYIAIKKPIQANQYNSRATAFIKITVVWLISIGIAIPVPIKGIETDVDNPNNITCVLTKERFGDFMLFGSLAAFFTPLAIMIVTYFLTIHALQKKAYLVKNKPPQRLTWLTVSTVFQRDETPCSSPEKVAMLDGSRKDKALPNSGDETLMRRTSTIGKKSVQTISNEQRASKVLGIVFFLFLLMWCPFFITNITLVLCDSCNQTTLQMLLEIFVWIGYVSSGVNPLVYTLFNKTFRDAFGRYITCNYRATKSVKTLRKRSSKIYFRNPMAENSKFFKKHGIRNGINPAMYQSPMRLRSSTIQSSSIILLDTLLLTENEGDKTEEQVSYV
Sequence of D(3) dopamine receptor (Homo sapiens) (P35462 whole entry): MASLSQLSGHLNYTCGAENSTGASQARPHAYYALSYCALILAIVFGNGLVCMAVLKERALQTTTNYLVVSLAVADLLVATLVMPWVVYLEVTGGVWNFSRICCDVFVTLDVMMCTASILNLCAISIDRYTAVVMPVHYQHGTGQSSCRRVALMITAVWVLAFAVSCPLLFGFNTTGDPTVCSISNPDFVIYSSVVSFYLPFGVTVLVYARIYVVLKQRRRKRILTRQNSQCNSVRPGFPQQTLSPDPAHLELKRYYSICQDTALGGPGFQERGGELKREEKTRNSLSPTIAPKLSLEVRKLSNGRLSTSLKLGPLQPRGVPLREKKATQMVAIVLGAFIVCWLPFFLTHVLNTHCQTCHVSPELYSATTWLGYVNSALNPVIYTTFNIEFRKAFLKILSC
Sequence of Sigma non-opioid intracellular receptor 1 (Rattus norvegicus) (Q9R0C9 whole entry): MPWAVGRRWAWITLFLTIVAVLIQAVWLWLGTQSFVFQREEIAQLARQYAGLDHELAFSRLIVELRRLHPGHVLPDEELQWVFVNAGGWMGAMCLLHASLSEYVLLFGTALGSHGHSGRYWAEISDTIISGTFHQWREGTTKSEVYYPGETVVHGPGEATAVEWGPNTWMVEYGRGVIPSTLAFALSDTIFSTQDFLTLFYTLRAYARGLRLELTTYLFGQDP

SMILES	inhibition [1] [%]	inhibition [2] [%]	inhibition [3] [%]	inhibition [4] [%]	inhibition [5] [%]	inhibition [6] [%]	Ki [7] [nM]	inhibition [8] [%]	inhibition [9] [%]	inhibition [10] [%]	Ki [11] [nM]
Cc1c(C(=O)N(CCCN2CCCCC2)c2ccccc2)oc2ccccc12	61.9	43.1	18.1	2.9	77.7	69.2	16	93.5			
COc1ccc2c(C)c(C(=O)N(CCCN3CCCCC3)c3ccccc3)oc2c1	49	68.4	61.2	7.3		93.9	41	88.5	40.6	97.7	> 10000
COc1cc2oc(C(=O)N(CCCN3CCCCC3)c3ccccc3)c(C)c2cc1OC	78.9	54.4	76.6	64.2		43.8	528	81.4	38.8	99.8	
